Experiments:
[1] = Percent block of sciatic nerve sartorius muscle twitch of frog 60 min after direct stimulation and exposure to 50 uM toxin for 60 min; assay type: functional, Muscle tissue
In short: (§1)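 Frog sartorius nerve-muscle in oxygenated physiological solution (100% O2, pH 6.9-7.1). Indirect: nerve stimulated with supramaximal 0.05-0.1 ms pulses via Ag-AgCl salt-bridge electrode. Direct: supramaximal 1.0-2.0 ms rectangular pulses at 0.05 Hz through bipolar platinum electrode around mid-muscle. Compounds at 50 µM, diluted in physiological solution just before use, applied 60 min. Twitch tension recorded; means ± SD from at least three muscles.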

[2] = Percent block of sciatic nerve sartorius muscle twitch of frog 60 min after indirect stimulation and exposure to 50 uM toxin for 60 min; assay type: functional, Muscle tissue; in short: as §1
[3] = Percent block of sciatic nerve sartorius muscle twitch of frog 30 min after indirect stimulation and exposure to 50 uM toxin for 60 min; assay type: functional, Muscle tissue; in short: as §1
[4] = Percent block of sciatic nerve sartorius muscle twitch of frog 30 min after direct stimulation and exposure to 50 uM toxin for 60 min; assay type: functional, Muscle tissue; in short: as §1
[5] = Percent maximum potentiation of the sciatic nerve sartorius muscle twitch after indirect stimulation and exposure to 50 uM toxin for 60 min; assay type: functional, frog, Muscle tissue; in short: as §1
[6] = Percent maximum potentiation of the sciatic nerve sartorius muscle twitch after direct stimulation and exposure to 50 uM toxin for 60 min; assay type: functional, frog, Muscle tissue; in short: as §1

| SMILES | Block [1] [%] | Block [2] [%] | Block [3] [%] | Block [4] [%] | Activity [5] [%] | Activity [6] [%] |
| --- | --- | --- | --- | --- | --- | --- |
| CCCC[C@@H]1C(=O)CCCC12CCCCN2C (some centres undefined) | 33 | 56 | 49 | 26 |  |  |
| CCCC[C@@H]1[C@H](O)CCCC12CCCC[N+]2(C)C.[I-] (some centres undefined) | 49 | 83 | 74 | 48 |  |  |
| CCCCC1C2CCCC13CCCCN3C(=O)O2 (centres undefined) | 31 | 66 | 35 | 22 |  |  |
| CCCCCC1CCC[C@]2(CCC[C@H](O)C2CCCC)N1 (some centres undefined) | 45 | 100 | 100 | 47 |  |  |
| CCCC[C@@H]1[C@H](O)CCCC12CCCCN2 (some centres undefined) | 30 | 61 | 55 | 19 |  |  |
| CCCC[C@@H]1[C@@H](OC(C)=O)CCCC12CCCC[N+]2(C)C.[I-] (some centres undefined) | 47 | 91 | 85 | 34 |  |  |
| CCCCC1C(OC(=O)OC)CCCC12CCCCN2C(=O)OC (centres undefined) | 0 | 0 | 0 | 0 |  |  |
| CCCC[C@@H]1C(=O)CCCC12CCCCN2C(C)=O (some centres undefined) | 6 | 20 | 7 | 0 | 117 | 102 |
| CCCC[C@@H]1[C@@H](O)CCCC12CCCC[N+]2(C)C.[I-] (some centres undefined) | 43 | 49 | 39 | 29 |  |  |
| CCCC[C@@H]1[C@H](O)CCCC12CCCCN2C (some centres undefined) | 5 | 65 | 62 | 5 |  |  |
| CCCCC1C(OC(C)=O)CCCC12CCCCN2C(C)=O (centres undefined) | 0 | 0 | 0 | 0 | 125 | 118 |
| CCCC[C@@H]1C(=O)CCCC12CCCCN2 (some centres undefined) | 25 | 58 | 46 | 8 |  |  |
| CCCCC1C(OC(=O)OC)CCCC12CCCCN2 (centres undefined) | 25 | 82 | 67 | 14 |  |  |
| CCCCC1C(O)CCCC12CCCCN2C(C)=O (centres undefined) | 24 | 26 | 10 | 20 | 116 | 103 |
| CCCCC1C(O)CCCC12CCCCN2 (centres undefined) | 52 | 100 | 96 | 52 |  |  |
| CCCCC1C(OC(C)=O)CCCC12CCCCN2C (centres undefined) | 25 | 94 | 88 | 22 |  |  |
| CCCCC1C(O)CCCC12CCCCN2C (centres undefined) | 30 | 92 | 78 | 24 |  |  |

Source: ChEMBL document CHEMBL1122108, “(+/-)-2-Depentylperhydrohistrionicotoxin: a new probe for a regulatory site on the nicotinic acetylcholine receptor-channel” (1982)
